From ChEMBL document CHEMBL1137991, “Novel secoergoline derivatives inhibit both GABA and glutamate uptake in rat brain homogenates: synthesis, in vitro pharmacology, and modeling” (J Med Chem, 2004)

Tests used:
[1] = In vitro inhibition of [3H]DASP transport through rat cerebrocortical membranes; format: functional, cell membranes, Membrane
Summary of the method: (§1)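 Rat cerebrocortical native plasma membrane vesicle fraction, final pellet in buffer A (145 mM NaCl, 5 mM KCl, 1 mM CaCl2, 1 mM MgCl2, 10 mM glucose, 0.1 mM aminooxyacetate, 2 mM NaHCO3, 20 mM HEPES, pH 7.5). Specific [3H]D-aspartate (24 Ci/mmol) transport measured at 30 °C. Duplicates in 2–6 experiments. IC50 given as mean ± SD.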

GABA transporter [2] = target: T1, GABA transporter (Rattus norvegicus, UniProt P31647+P23978+P31646+P48056); assay: In vitro inhibitory activity against [3H]GABA transport in rat cerebrocortical membranes; format: cell membranes
Summary of the method: (§2)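 Specific [3H]GABA (61 Ci/mmol) transport was measured at 30 °C in a native plasma membrane vesicle fraction from rat cerebral cortex. Vesicles were suspended in buffer A (Na+/K+/Ca2+/Mg2+ saline, 10 mM glucose, 0.1 mM aminooxyacetate, 20 mM HEPES, pH 7.5). Duplicates in 2–6 experiments. IC50 given as mean ± SD.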

[3] = In vitro inhibition of [3H]DASP transport through rat cerebrocortical membranes with 100 uM TBOA; Phase 1; format: functional, cell membranes, Membrane
Summary of the method: (§3)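 [3H]D-aspartate (24 Ci/mmol) transport into rat cerebrocortical plasma membrane vesicles in HEPES-buffered saline A, pH 7.5, at 30 °C, with 100 µM DL-TBOA present. An IC50 was taken for each phase of the dose–response curve. Duplicates in 2–6 experiments, mean ± SD.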

[4] = In vitro inhibition of [3H]DASP transport through rat cerebrocortical membranes with 100 uM TBOA; Phase 2; format: functional, cell membranes, Membrane; summary of the method: as §3
[5] = In vitro inhibition of [3H]DASP transport through rat cerebrocortical membranes without TBOA; Control; format: functional, cell membranes, Membrane; summary of the method: as §1
GABA transporter [6] = target: T1, GABA transporter; assay: In vitro inhibitory activity against [3H]-GABA transport in rat cerebrocortical membranes in the presence of NNC-711 (100 uM); Phase 1; format: cell membranes
Summary of the method: (§4)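 [3H]GABA (61 Ci/mmol) uptake by rat cerebrocortical membrane vesicles in buffer A, pH 7.5, at 30 °C, with 100 µM NNC-711 present. An IC50 was derived for each phase of the dose–response curve. Duplicates in 2–6 experiments, mean ± SD.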

GABA transporter [7] = target: T1, GABA transporter; assay: In vitro inhibitory activity against [3H]GABA transport in rat cerebrocortical membranes in the presence of NNC-711 (100 uM); Phase 2; format: cell membranes; summary of the method: as §4
GABA transporter [8] = target: T1, GABA transporter; assay: In vitro inhibitory activity against [3H]GABA transport in rat cerebrocortical membranes in the absence of NNC-711; Control; format: cell membranes; summary of the method: as §2

In the case of `CCOC(=O)C1C(=O)C=C(c2ccccc2)C(C)N1C` (configuration not stated), the IC50 [1] is reported as 660 µM and the IC50 (GABA transporter [2]) is reported as 680 µM.

`COC(=O)/C=C(/c1ccccc1)C(C)N(C)CC(=O)OC` (configuration not stated) showed an IC50 [1] of 1100 µM and an IC50 (GABA transporter [2]) of 1100 µM.

For `CCOC(=O)C1C(=O)C=C(c2ccccc2)C(C)N1C.N[C@H](C(=O)O)[C@H](OCc1ccccc1)C(=O)O` (configuration not stated), the IC50 [3] was 0.009 µM, the IC50 [4] was 591 µM and the IC50 [5] was 660 µM.

In the case of `CCOC(=O)/C=C(/c1ccccc1)C(C)N(C)CC(=O)OCC.N[C@H](C(=O)O)[C@H](OCc1ccccc1)C(=O)O` (configuration not stated), the IC50 [3] is reported as 0.034 µM, the IC50 [4] is reported as 386 µM and the IC50 [5] is reported as 420 µM.

For `COC(=O)/C=C(\c1ccccc1)C(C)N(C)CC(=O)OC` (configuration not stated), the IC50 [1] was greater than 1000 µM and the IC50 (GABA transporter [2]) was >> 1000 uM.

With `CCOC(=O)[C@@H]1CN(C)C(C)[C@](O)(c2ccccc2)[C@H]1C(=O)OCC` (some centres not stated) the IC50 [1] was greater than 1000 µM and the IC50 (GABA transporter [2]) was >> 1000 uM.

With `CCOC(=O)C1=C(c2ccccc2)C(C)N(C)CC1C(=O)OCC` (configuration not stated) the IC50 [1] was greater than 1000 µM and the IC50 (GABA transporter [2]) was >> 1000 uM.

In the case of `CCOC(=O)[C@H]1[C@H](C(=O)O)CN(C)C(C)[C@]1(O)c1ccccc1` (some centres not stated), the IC50 [1] is reported as greater than 1000 µM and the IC50 (GABA transporter [2]) is reported as >> 1000 uM.

With `CC1N(C)C[C@@H](C(=O)O)[C@H](C(=O)O)[C@@]1(O)c1ccccc1` (some centres not stated) the IC50 [1] was greater than 1000 µM and the IC50 (GABA transporter [2]) was >> 1000 uM.

For `CCOC(=O)/C=C(\c1ccccc1)C(C)N(C)CC(=O)OCC` (configuration not stated), the IC50 [1] was greater than 1000 µM and the IC50 (GABA transporter [2]) was >> 1000 uM.

Work on `COC(=O)/C=C(/c1ccccc1)C(C)N(C)CC(=O)OC.N[C@H](C(=O)O)[C@H](OCc1ccccc1)C(=O)O` (configuration not stated) yielded an IC50 [3] of 0.011 µM, an IC50 [4] of 1020 µM and an IC50 [5] of 1100 µM.

In the case of `CCOC(=O)/C=C(/c1ccccc1)C(C)N(C)CC(=O)OCC` (configuration not stated), the IC50 [1] is reported as 420 µM and the IC50 (GABA transporter [2]) is reported as 270 µM.

In the case of `CCOC(=O)CNC(C)C(=O)c1ccccc1.Cl` (configuration not stated), the IC50 [1] is reported as greater than 1000 µM and the IC50 (GABA transporter [2]) is reported as >> 1000 uM.

Compound `CCOC(=O)C1C(=O)C=C(c2ccccc2)C(C)N1C.Cl.O=C(O)C1=CCCN(CCON=C(c2ccccc2)c2ccccc2)C1` has an IC50 (GABA transporter [6]) of 0.0037 µM, an IC50 (GABA transporter [7]) of 360 µM and an IC50 (GABA transporter [8]) of 680 µM.

With `CCOC(=O)CN(C)C(C)C(=O)c1ccccc1.Cl` (configuration not stated) the IC50 [1] was greater than 1000 µM and the IC50 (GABA transporter [2]) was >> 1000 uM.

In the case of `COC(=O)CN(C)C(C)C(=O)c1ccccc1.Cl` (configuration not stated), the IC50 [1] is reported as greater than 1000 µM and the IC50 (GABA transporter [2]) is reported as >> 1000 uM.

In the case of `COC(=O)/C=C(/c1ccccc1)C(C)N(C)CC(=O)OC.Cl.O=C(O)C1=CCCN(CCON=C(c2ccccc2)c2ccccc2)C1`, the IC50 (GABA transporter [6]) is reported as 0.044 µM, the IC50 (GABA transporter [7]) is reported as 491 µM and the IC50 (GABA transporter [8]) is reported as 1100 µM.

For `CCOC(=O)/C=C(/c1ccccc1)C(C)N(C)CC(=O)OCC.Cl.O=C(O)C1=CCCN(CCON=C(c2ccccc2)c2ccccc2)C1`, the IC50 (GABA transporter [6]) was 0.18 µM, the IC50 (GABA transporter [7]) was 380 µM and the IC50 (GABA transporter [8]) was 270 µM.
